The source made the active and inactive calls. No cut-off for these calls is given here.

Data set [1] addresses Serine/threonine-protein kinase PLK4 (Homo sapiens) (UniProt O00444). As to the kind of experiment: Inhibition of PLK4 (unknown origin) assessed as remaining activity at 10 uM by ATP-competition binding assay relative to control.
Data set [2] deals with c-Jun N-terminal kinase, JNK (Homo sapiens, UniProt P45983+P53779+P45984). As to the kind of experiment: Inhibition of JNK1/JNK2/JNK3 in human HeLa cells lysate pre incubated for 15 mins followed by ATP acyl phosphate probe addition and measured after 10 mins by LC-MS/MS analysis. It counts as subcellular.
In data set [3] the target is Serine/threonine-protein kinase Nek4 (Homo sapiens, UniProt P51957). As to the kind of experiment: Inhibition of NEK4 in human HeLa cells lysate pre incubated for 15 mins followed by ATP acyl phosphate probe addition and measured after 10 mins by LC-MS/MS analysis. In kind it is subcellular.
Serine/threonine-protein kinase Nek4, sequence (P51957 whole entry): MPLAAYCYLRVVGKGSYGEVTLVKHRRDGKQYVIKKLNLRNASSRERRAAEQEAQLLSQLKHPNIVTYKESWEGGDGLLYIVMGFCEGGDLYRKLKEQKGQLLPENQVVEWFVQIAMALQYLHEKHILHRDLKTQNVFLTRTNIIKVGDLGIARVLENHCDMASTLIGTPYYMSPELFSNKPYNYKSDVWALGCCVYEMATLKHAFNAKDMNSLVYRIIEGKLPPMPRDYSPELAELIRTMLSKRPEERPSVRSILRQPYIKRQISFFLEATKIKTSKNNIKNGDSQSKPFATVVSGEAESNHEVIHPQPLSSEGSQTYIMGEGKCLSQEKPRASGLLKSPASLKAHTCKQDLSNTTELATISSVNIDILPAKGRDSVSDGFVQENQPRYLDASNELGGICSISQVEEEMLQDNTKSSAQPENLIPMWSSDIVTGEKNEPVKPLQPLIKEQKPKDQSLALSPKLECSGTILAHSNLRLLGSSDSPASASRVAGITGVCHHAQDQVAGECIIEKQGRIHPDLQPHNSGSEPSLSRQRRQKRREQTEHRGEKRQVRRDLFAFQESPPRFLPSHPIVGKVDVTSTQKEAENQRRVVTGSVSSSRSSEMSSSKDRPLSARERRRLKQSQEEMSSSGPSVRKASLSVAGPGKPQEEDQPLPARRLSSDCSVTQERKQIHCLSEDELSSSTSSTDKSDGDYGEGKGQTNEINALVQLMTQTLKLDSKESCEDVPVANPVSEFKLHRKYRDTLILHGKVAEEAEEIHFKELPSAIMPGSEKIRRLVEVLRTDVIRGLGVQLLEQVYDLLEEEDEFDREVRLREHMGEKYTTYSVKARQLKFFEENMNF
The target in data set [4] is Transcription intermediary factor 1-beta (Homo sapiens, UniProt Q13263). As to the kind of experiment: Inhibition of TIF1b in human HeLa cells lysate pre incubated for 15 mins followed by ATP acyl phosphate probe addition and measured after 10 mins by LC-MS/MS analysis. It counts as subcellular.
In data set [5] the target is Serine/threonine-protein kinase B-raf (Homo sapiens, UniProt P15056). As to the kind of experiment: Inhibition of BRAF in human HeLa cells lysate pre incubated for 15 mins followed by ADP acyl phosphate probe addition and measured after 10 mins by LC-MS/MS analysis. It counts as subcellular. The gist of the method: (§1)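 KiNativ-type profiling in HeLa lysate (5 mg/mL total protein). Lysate preincubated 15 min with inhibitor at 50, 10, 2, 0.8 or 0 μM, then ATP or ADP acylphosphate probe added (5 μM final) for 10 min. Reaction stopped with urea and analysed by targeted MS, using up to four fragment ions per kinase peptide-probe conjugate. % inhibition calculated against untreated lysate. Duplicate reactions.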
Serine/threonine-protein kinase B-raf, sequence (P15056 whole entry, the tested form may be a part): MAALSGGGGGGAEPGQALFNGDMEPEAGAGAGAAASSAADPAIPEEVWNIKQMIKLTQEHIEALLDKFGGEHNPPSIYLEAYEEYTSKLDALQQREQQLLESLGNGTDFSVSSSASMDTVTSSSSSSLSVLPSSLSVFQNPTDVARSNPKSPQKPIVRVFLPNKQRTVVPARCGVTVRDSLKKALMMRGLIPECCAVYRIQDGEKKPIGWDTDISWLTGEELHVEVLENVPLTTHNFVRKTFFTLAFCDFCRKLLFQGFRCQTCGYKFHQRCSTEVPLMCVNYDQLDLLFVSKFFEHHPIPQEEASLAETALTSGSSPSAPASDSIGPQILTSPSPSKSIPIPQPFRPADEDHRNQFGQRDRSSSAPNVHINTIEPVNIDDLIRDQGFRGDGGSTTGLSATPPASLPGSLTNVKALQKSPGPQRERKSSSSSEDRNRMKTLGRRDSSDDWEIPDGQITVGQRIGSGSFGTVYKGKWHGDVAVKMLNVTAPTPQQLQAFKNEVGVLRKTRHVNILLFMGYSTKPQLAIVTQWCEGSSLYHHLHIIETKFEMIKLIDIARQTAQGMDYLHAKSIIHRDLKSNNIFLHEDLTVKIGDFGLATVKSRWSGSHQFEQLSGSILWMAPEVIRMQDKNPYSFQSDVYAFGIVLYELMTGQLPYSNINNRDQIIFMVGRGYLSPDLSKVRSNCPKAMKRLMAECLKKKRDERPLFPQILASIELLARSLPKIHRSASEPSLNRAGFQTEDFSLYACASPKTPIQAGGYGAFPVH

The target in data set [6] is Calcium/calmodulin-dependent protein kinase type II subunit gamma (Homo sapiens, UniProt Q13555). The data set can be described thus: Inhibition of CAMK2g in human HeLa cells lysate pre incubated for 15 mins followed by ADP acyl phosphate probe addition and measured after 10 mins by LC-MS/MS analysis. It counts as subcellular. The gist of the method:
as §1

The target in data set [7] is T1, Serine/threonine-protein kinase D3 (Homo sapiens) (UniProt O94806).
T1 sequence (whole entry): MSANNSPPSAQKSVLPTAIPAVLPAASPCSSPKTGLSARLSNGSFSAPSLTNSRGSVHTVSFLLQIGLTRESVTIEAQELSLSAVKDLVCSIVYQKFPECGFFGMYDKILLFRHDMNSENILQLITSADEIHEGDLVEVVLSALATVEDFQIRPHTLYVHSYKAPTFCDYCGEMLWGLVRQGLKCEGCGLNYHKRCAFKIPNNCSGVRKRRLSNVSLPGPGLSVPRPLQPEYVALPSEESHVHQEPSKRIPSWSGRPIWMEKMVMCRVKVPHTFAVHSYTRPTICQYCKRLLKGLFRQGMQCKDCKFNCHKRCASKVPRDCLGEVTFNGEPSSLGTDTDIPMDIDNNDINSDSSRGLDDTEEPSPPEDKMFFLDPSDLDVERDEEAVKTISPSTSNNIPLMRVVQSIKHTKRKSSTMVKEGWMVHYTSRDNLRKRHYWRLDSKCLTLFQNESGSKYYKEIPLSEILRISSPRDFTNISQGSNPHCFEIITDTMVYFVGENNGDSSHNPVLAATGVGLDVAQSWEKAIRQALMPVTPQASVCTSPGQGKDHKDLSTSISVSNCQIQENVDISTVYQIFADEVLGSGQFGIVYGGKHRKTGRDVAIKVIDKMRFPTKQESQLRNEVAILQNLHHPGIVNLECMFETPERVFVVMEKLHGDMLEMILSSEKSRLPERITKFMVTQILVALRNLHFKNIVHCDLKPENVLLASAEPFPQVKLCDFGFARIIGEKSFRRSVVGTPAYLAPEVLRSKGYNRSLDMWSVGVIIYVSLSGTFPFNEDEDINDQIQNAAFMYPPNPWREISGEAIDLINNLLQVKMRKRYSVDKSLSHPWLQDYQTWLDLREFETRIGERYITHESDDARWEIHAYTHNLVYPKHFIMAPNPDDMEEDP
The data set can be described thus: Inhibition of PKD3 in human HeLa cells lysate at 50 uM pre incubated for 15 mins followed by ADP acyl phosphate probe addition and measured after 10 mins by LC-MS/MS analysis relative to control. It counts as subcellular. The settings on record: time 25.0 min.

A short description of data set [8]: Inhibition of MST4/YSK1 in human HeLa cells lysate at 2 uM pre incubated for 15 mins followed by ADP acyl phosphate probe addition and measured after 10 mins by LC-MS/MS analysis relative to control. The settings on record: 25 min, condition cancer.
Data set [9] concerns the target Dual specificity mitogen-activated protein kinase kinase; MEK1/2 (Homo sapiens, UniProt P36507+Q02750). As to the kind of experiment: Inhibition of MAP2K1/MAP2K2in human HeLa cells lysate at 2 uM pre incubated for 15 mins followed by ADP acyl phosphate probe addition and measured after 10 mins by LC-MS/MS analysis relative to control. The settings on record: time 25.0 min. It counts as subcellular.

For data set [10], the target named is Mitogen-activated protein kinase kinase kinase 20 (Homo sapiens, UniProt Q9NYL2). As to the kind of experiment: Inhibition of ZAK in human HeLa cells lysate at 50 uM pre incubated for 15 mins followed by ATP acyl phosphate probe addition and measured after 10 mins by LC-MS/MS analysis relative to control. The settings on record: time 25.0 min. In kind it is subcellular.
Mitogen-activated protein kinase kinase kinase 20, sequence (Q9NYL2 2-800 limits assumed): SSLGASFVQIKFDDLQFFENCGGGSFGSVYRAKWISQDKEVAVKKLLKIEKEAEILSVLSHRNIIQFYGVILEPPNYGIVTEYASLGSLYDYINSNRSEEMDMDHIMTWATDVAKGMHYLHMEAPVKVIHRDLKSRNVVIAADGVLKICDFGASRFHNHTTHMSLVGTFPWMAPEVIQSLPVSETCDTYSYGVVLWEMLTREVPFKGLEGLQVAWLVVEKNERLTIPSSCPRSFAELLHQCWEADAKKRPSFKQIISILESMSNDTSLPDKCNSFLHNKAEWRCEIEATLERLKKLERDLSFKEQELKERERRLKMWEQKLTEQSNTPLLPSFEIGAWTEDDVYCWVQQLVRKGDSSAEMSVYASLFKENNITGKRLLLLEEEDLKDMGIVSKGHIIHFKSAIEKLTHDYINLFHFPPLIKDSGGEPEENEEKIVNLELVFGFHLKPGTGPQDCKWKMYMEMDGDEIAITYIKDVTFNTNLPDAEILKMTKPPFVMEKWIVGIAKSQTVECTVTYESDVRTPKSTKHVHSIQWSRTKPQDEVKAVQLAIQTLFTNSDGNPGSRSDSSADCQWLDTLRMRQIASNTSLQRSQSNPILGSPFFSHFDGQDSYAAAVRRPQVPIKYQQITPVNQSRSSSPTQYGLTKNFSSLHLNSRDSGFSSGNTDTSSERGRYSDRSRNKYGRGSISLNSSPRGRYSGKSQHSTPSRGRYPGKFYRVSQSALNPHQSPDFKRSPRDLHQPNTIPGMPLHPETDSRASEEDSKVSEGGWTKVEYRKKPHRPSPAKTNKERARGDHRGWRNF

Data set [11] deals with Mitogen-activated protein kinase 14 (Homo sapiens, UniProt Q16539). As to the kind of experiment: Inhibition of p38a in human HeLa cells lysate at 50 uM pre incubated for 15 mins followed by ATP acyl phosphate probe addition and measured after 10 mins by LC-MS/MS analysis relative to control. In kind it is subcellular. The settings on record: time 25.0 min.
Data set [12] has as its target Wee1-like protein kinase (Homo sapiens, UniProt P30291). The data set can be described thus: Inhibition of Wee1 in human HeLa cells lysate at 50 uM pre incubated for 15 mins followed by ATP acyl phosphate probe addition and measured after 10 mins by LC-MS/MS analysis relative to control. In kind it is subcellular. Conditions: time 25.0 min.
For data set [13], the target named is Tyrosine-protein kinase CSK (Homo sapiens, UniProt P41240). The data set can be described thus: Inhibition of CSK in human HeLa cells lysate at 50 uM pre incubated for 15 mins followed by ATP acyl phosphate probe addition and measured after 10 mins by LC-MS/MS analysis relative to control. The settings on record: time 25.0 min. In kind it is subcellular.
Tyrosine-protein kinase CSK, sequence (P41240 2-450 limits assumed): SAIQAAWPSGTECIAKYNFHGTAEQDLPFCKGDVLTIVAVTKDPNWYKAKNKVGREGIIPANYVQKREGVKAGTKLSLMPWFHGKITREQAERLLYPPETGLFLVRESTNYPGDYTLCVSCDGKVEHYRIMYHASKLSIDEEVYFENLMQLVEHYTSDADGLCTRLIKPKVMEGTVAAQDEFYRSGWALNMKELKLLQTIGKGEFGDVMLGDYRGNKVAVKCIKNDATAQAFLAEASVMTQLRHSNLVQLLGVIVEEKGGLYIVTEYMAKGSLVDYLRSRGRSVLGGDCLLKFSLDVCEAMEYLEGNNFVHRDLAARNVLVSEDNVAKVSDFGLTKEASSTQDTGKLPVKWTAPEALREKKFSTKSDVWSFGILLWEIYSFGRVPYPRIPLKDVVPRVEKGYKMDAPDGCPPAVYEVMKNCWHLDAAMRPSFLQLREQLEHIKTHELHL
Data set [14] deals with Interferon-induced, double-stranded RNA-activated protein kinase (Homo sapiens, UniProt P19525). The data set can be described thus: Inhibition of PKR in human HeLa cells lysate at 10 uM pre incubated for 15 mins followed by ATP acyl phosphate probe addition and measured after 10 mins by LC-MS/MS analysis relative to control. In kind it is subcellular. The settings on record: time 25.0 min.
Interferon-induced, double-stranded RNA-activated protein kinase, sequence (P19525 whole entry): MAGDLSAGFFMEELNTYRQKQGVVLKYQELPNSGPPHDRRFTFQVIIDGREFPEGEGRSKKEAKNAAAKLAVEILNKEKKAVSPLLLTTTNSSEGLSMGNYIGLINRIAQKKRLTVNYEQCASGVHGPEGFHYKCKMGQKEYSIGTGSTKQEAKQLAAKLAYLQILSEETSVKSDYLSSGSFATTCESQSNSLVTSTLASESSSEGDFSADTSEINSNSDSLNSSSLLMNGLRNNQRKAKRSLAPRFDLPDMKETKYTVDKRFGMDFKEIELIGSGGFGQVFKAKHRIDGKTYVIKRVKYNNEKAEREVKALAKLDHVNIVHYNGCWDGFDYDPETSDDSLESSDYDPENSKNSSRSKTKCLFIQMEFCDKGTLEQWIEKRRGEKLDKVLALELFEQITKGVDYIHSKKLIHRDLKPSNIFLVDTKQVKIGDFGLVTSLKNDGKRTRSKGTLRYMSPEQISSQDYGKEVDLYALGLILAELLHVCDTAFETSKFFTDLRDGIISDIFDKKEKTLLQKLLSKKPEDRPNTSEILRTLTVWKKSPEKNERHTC

Data set [15] addresses Serine/threonine-protein kinase Aurora (Homo sapiens, UniProt Q96GD4+Q9UQB9+O14965). As to the kind of experiment: Inhibition of AurA/AurB/AurC in human HeLa cells lysate at 2 uM pre incubated for 15 mins followed by ATP acyl phosphate probe addition and measured after 10 mins by LC-MS/MS analysis relative to control. In kind it is subcellular. Conditions: time 25.0 min. The essentials: as §1

A short description of data set [16]: Toxicity in C57Bl/6 mouse assessed as effect on alanine aminotransferase level at 50 mg/kg, ip for 14 days (reference value: 35 U/L). It counts as organism-based. The settings on record: in vivo, 336 h, time 14 day.
In data set [17] the test system is Lewis lung carcinoma. The data set can be described thus: Antitumor activity against PML knock down mouse LL2 cells transfected with ad-PML allografted in C57Bl/6 mouse assessed as reduction tumor growth at 50 mg/kg, ip administered on day 8 post implantation measured after 20 days. The settings on record: time 12.0 day.

Serine/threonine-protein kinase PLK4 (Homo sapiens), sequence (O00444 whole entry): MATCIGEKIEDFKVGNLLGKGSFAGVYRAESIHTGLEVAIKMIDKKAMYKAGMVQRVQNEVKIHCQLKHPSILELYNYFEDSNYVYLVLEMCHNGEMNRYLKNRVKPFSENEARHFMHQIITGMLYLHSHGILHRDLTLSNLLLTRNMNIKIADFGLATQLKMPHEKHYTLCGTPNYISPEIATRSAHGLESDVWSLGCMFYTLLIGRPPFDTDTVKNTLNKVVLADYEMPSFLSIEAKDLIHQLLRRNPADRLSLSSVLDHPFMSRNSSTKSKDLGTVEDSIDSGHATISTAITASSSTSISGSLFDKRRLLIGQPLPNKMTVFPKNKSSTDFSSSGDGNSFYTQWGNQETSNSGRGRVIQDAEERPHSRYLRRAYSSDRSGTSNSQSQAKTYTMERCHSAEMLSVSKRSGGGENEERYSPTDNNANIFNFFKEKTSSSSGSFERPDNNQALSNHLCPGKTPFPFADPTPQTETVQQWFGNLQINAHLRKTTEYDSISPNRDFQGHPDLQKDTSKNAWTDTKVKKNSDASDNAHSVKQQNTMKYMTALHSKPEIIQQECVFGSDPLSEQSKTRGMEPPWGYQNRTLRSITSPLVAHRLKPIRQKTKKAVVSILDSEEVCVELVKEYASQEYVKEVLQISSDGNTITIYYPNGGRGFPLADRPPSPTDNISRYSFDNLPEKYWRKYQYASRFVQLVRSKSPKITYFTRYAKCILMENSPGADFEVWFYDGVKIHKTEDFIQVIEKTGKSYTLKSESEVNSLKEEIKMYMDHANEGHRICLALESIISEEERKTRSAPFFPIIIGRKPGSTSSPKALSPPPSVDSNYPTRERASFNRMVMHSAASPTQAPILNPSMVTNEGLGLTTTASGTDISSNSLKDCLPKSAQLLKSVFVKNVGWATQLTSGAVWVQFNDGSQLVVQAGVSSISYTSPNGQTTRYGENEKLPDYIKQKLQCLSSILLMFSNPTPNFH
Calcium/calmodulin-dependent protein kinase type II subunit gamma, sequence (Q13555 whole entry): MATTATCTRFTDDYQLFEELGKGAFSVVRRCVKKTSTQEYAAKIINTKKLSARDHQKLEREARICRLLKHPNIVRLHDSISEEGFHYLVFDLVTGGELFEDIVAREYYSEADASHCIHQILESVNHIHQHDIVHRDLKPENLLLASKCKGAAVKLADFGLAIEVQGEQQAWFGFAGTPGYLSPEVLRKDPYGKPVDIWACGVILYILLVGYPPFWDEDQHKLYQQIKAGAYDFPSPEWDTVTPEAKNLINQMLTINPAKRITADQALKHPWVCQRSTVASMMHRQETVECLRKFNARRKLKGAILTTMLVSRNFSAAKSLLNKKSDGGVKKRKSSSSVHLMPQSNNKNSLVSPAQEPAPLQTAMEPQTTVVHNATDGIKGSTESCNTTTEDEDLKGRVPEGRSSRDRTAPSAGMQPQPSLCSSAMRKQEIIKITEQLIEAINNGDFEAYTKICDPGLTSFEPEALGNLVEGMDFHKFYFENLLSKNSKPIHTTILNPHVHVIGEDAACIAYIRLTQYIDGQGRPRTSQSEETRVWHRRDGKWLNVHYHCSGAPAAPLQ

As to `CCOc1cc(N2CCC(O)CC2)ccc1Nc1ncc2c(n1)N(C)c1ccccc1C(=O)N2C`, the results for the Activity in data set [1] and in data set [16] were 2.8% and 402 U/L, respectively. Besides, the IC50 in data set [2], in data set [3], in [4], in [5] and in [6] was more than 50 µM in each case. Also, the inhibition in data set [7] is -0.5%; in [9] it was 0.6%; in [10] it was 33.3%; in data set [11], 31.4%; in [12], 4.1%; in data set [13] it was 0.9%. The inhibition was -2.3% in [14] and -5.8% in data set [15]. Further, in [8], the inhibition at 2 µM is 11.3%. In data set [17], the outcome was Active.

As a reminder, the IC50 is the concentration needed to halve the response being measured. One may read the inhibition as the change of the read-out against control, counted positive when it falls.
